Measurements collected from several papers.
Each line is one published result; the experiments were not run side by side.
Target: Serine/threonine-protein kinase MARK2 (MARK2, Homo sapiens, UniProt Q7KZI7)

SMILES	test	setting	remaining binding [%]
C[C@H]1CCN(c2nccc(-c3cnn4ncccc34)n2)C1	binding	1 µM	100
COc1ncc2cc3ccccc3nc2c1C#N	cell-free assay, competition with immobilised ligand	5 µM	97
F[C@@H]1CCN(c2nccc(-c3cnn4ncccc34)n2)C1	binding	1 µM	100
O=C(NCC1CCOCC1)c1n[nH]cc1NC(=O)c1c(F)cccc1F	binding, competition with immobilised ligand	1 µM	71
O=C(NCCCC1CCCCC1)c1ccc(CNC(=O)c2cnn(-c3ccccc3)c2C(F)(F)F)cc1	cell-free assay, competition with immobilised ligand	0.1 µM	100
CN(c1nccc(-c2cnn3ncccc23)n1)C1CC1	binding	1 µM	100
CCc1ccccc1C(=O)Nc1n[nH]c2c(C)c(F)c(C3C(C#N)=C(C)N(C)C(C)=C3C#N)cc12	cell-free assay, competition with immobilised ligand	1 µM	40
c1cnn2ncc(-c3ccnc(N4CCC45COC5)n3)c2c1	binding	1 µM	63
COc1cnc(Nc2cccc(S(N)(=O)=O)c2)nc1N1CCN(c2ccccc2)CC1	binding, competition with immobilised ligand	1 µM	88
O=S(=O)(NC1CCC(c2cc(F)ccc2F)(S(=O)(=O)c2ccc(Cl)cc2)CC1)C(F)(F)F (stereo not shown)	cell-free assay, competition with immobilised ligand	1 µM	100
CN(C)c1ncc(F)c(-c2cnn3ncccc23)n1	binding	1 µM	72
COc1ccc2cc(OCC3(C(=O)O)CN(C(=O)c4ccc(F)cc4)C3)ccc2c1	cell-free assay, competition with immobilised ligand	1 µM	91
O=C(NCCCN1CCOCC1)c1ccc(Nc2nccc(-c3cc4ccccc4s3)n2)cc1	binding, competition with immobilised ligand	1 µM	81
CO[C@@H](C)c1c(Nc2ccc([C@@H](N(C)C(=O)C3CCS(=O)(=O)CC3)C(F)(F)F)cc2)cnc2cc(Cl)nn12	cell-free assay, competition with immobilised ligand	1 µM	100
N[C@H]1CCN(c2nccc(-c3cnn4ncccc34)n2)C1	binding	1 µM	100
O=C(NCCCN1CCOCC1)c1ccc(Nc2ncc(Cl)c(-c3ccc(Cl)s3)n2)cc1	binding, competition with immobilised ligand	1 µM	74
FC(F)(F)Oc1cccc(-c2cnc3ccc(-c4ccncc4)nn23)c1	cell-free assay, competition with immobilised ligand	5 µM	64
Cc1cnc(Nc2ccc(C(=O)N3CCC(N4CCCC4)CC3)cc2)nc1-c1cc2ccccc2s1	binding, competition with immobilised ligand	1 µM	68
O=C(O)[C@@H]1[C@@H](Cn2nnc3ccccc3c2=O)CC[C@H]1C(=O)c1ccc(OCCC2CCOCC2)cc1	cell-free assay, competition with immobilised ligand	1 µM	100
CNC(=O)[C@@H]1CC[C@@H](n2c(-c3ccc4cnccc4c3)nc3ccc(C(=O)NCc4cccc(C(N)=O)c4)cc32)C1	binding, competition with immobilised ligand	1 µM	100
C[C@H](c1ccnc(Nc2nc3ccc(-c4cc(N(C)C)ncn4)cc3[nH]2)c1)N1CCN(C(=O)CC(F)(F)F)CC1	cell-free assay, competition with immobilised ligand	0.1 µM	100
Nc1ncc2c(n1)-c1c([nH]c3ccc(C#CC4CC4)cc13)CCCC2	binding, competition with immobilised ligand	1 µM	94
